Assay results from PubChem BioAssay AID617 (SRMLSC, 2007).

System: E. coli BW25113 ΔtolC growth inhibition, OD615
Test: E. coli ΔtolC antibacterial growth inhibition – strain BW25113 ΔtolC::kan, dose response (AID 617)
Summary of the method: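 System: E. coli BW25113 ΔtolC::kan bacteria. Amount: 1:1000 diluted subculture inoculum. Medium: LB broth supplemented with kanamycin at 50 µg/mL. Compound dosing: serial dilution series of compound. Schedule: 20 h exposure at 37 °C. Detection: OD615. Measure: IC50 of bacterial growth inhibition. Benchmarks: chloramphenicol control, 30 µM final.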

| SMILES | IC50 |
| --- | --- |
| COc1ccc(C(C(O)C(=O)c2c[nH]c3ccccc23)N2CCN(c3ccccc3)CC2)cc1 (configuration not stated) | 7.52 µM |
| Cc1onc(-c2c(F)cccc2Cl)c1C(=O)Nc1nc2c(s1)CCCC2 | 19.4 µM |
| COc1ccc(Cl)cc1N1CCN(CCNC(=O)Nc2ccccc2C)CC1 | 43.7 µM |
| COCc1nnc(NC(=O)c2ccc(S(=O)(=O)N(C)C3CCCCC3)cc2)o1 | 4.09 µM |
| COc1ccc2nc3c(cc2c1)c(NC(=O)c1cccs1)nn3CC(C)C | 9.28 µM |
| CCN(C(=O)c1ccc(C(C)(C)C)cc1)c1nnc(Cn2nnc3ccccc32)s1 | 47.5 µM |
| O=C(Nc1ccc(Cl)cc1)N(Cc1cccs1)Cc1cccs1 | 10.7 µM |
| Clc1cccc(NCc2nnc(SCc3ccccc3)o2)c1 | 9.57 µM |
| O=C(O)CCCC(=O)N1CCc2cc(S(=O)(=O)N3CCc4ccccc43)ccc21 | 10.7 µM |
| O=C(CCC1CCCC1)c1c(O)c2ccccc2oc1=O | 0.96 µM |
| COC(=O)c1sccc1NC(=O)c1ccc(Cl)s1 | 4.02 µM |
| CCOC(=O)c1ccc(NC(=O)CSc2nc(SC)ns2)cc1 | 9.73 µM |
| CC(C)(C)c1[nH]nc2c1C(Cc1ccccc1)C(C#N)=C(N)O2 (configuration not stated) | 31.7 µM |
| COc1cccc(-c2cc(C(=O)N3C(C)CCCC3C)no2)c1 (configuration not stated) | 32.8 µM |
| CC(C)(C)c1cc(C(F)(F)F)nc(SCCCNC(=O)c2ccco2)n1 | 6.37 µM |
| c1ccc(-c2nc(N3CCCCCC3)c3ccccc3n2)nc1 | 1.68 µM |
| CC(=O)OCC1=C(C(=O)O)N2C(=O)[C@@H](NC(=O)Cc3cccs3)[C@H]2SC1 | 1.01 µM |
| CCOC(=O)c1cc(CC)sc1NC(=O)Cc1ccsc1 | 10.3 µM |
| COc1ccc(C)cc1NC(=O)CSc1nnc(COc2ccccc2)n1Cc1ccco1 | 22 µM |
| CCn1c(=O)c2cc(C(=O)N3CCN(C(=O)c4ccco4)CC3)sc2c2ccccc21 | 6.29 µM |
| COc1ccc2[nH]c(=O)c(CN(C(=O)NC3CCCCC3)C3CCCCC3)cc2c1 | 19.4 µM |
| CC1CCc2nc(NC(=O)c3cc(C(C)(C)C)nn3C)sc2C1 (configuration not stated) | 12.4 µM |
| Clc1ccc(OCCCc2nc(-c3cccnc3)no2)c(Cl)c1 | 17.2 µM |

| SMILES | IC50 |
| --- | --- |
| CCCCn1c(NC(=O)c2ccccc2)c(C#N)c2nc3ccccc3nc21 | 2.79 µM |
| c1coc(CNc2nc(N3CCCCC3)nc3ccccc23)c1 | 16.9 µM |
| CCc1c(C(=O)Nc2ncn(Cc3cccc(C)c3)n2)csc1C | 29.1 µM |
| CCOc1ccc(S(=O)(=O)Nc2cccc(Cl)c2)cc1 | 4.98 µM |
| Cc1ccc(SCC(=O)N(Cc2nc(-c3ccccc3)no2)C(C)C)cc1 | 10.8 µM |
| Cc1cc(C)n(-c2nc3ccccc3nc2N2CCCCCC2)n1 | 18.4 µM |
| CC(C)(C)n1c(O)c(C=Nc2ccc3c(c2)CCC3)c(=O)[nH]c1=O | 12.8 µM |
| CC1CCN(S(=O)(=O)c2ccc(Cl)cc2Br)CC1 | 17.5 µM |
| Cc1ccc(NC(=O)c2nnn(-c3cc(C)cc(C)c3)c2N)cc1 | 21.9 µM |
| Cc1ccc(Cl)cc1N1CCN(Cc2nnnn2Cc2ccco2)CC1 | 17.6 µM |
| O=C(Nc1ccc(C(F)(F)F)cc1)C1CCCN1S(=O)(=O)c1cccc2cccnc12 (configuration not stated) | 22.6 µM |
| COC(=O)c1ccc(Oc2nc(N3CCCCC3)nc(N3CCOCC3)n2)cc1 | 20.3 µM |
| c1ccc(-c2ccccc2-c2nc(-c3cccnc3)no2)cc1 | 13.9 µM |
| O=c1c2ccccc2nc(SCc2cn3ccsc3n2)n1-c1ccccc1F | 23.3 µM |
| CC1=C(C(=O)OC2CCCC2)C(c2ccc(C)o2)C2=C(CC(c3cccs3)CC2=O)N1 (configuration not stated) | 11.2 µM |
| Fc1ccc(-c2cc(C(F)(F)F)nc(NCC3CCCO3)n2)cc1 (configuration not stated) | 20.7 µM |
| O=C(NCc1ccco1)C(c1cccs1)N(C(=O)C1COc2ccccc2O1)c1cccc(O)c1 (configuration not stated) | 11.8 µM |
| O=C(CSc1nnnn1C1CCCCC1)Nc1cccc(NC(=O)c2ccco2)c1 | 15.5 µM |
| c1ccc(CN(Cc2ccco2)C(c2ccncc2)c2nnnn2C2CCCC2)cc1 (configuration not stated) | 13.2 µM |
| COc1ccc(OC)c(S(=O)(=O)N2CCN(c3c(C)cccc3C)CC2)c1 | 15.6 µM |
| Cc1cccc(S(=O)(=O)C(C#N)c2nc3ccccc3nc2N2CC(C)OC(C)C2)c1 (configuration not stated) | 14.4 µM |
| O=C(CSc1nc2ccccc2o1)Nc1ccccc1N1CCCCCC1 | 11.7 µM |
| Cc1cccc(-n2ncc3c(N4CCC(C)CC4)ncnc32)c1 | 13 µM |

| SMILES | IC50 |
| --- | --- |
| Cc1cc(N2CCCCC2)n2ncc(-c3ccccc3)c2n1 | 17.3 µM |
| Cc1noc(NS(=O)(=O)c2ccc(NC(=O)Nc3ccc(Cl)c(Cl)c3)cc2)c1C | 4.51 µM |
| CCOc1ccc(C(=O)N2CCN(c3cccc(C)c3C)CC2)cc1 | 11 µM |
| Cc1ccc(-c2csc(N(CC3CCCO3)C(=O)c3ccco3)n2)cc1 (configuration not stated) | 20.8 µM |
| COc1ccc(Cl)cc1CN1CCN(c2nc(C)cc(C)c2C#N)CC1 | 13.2 µM |
| Cc1ccc(-n2c(C)cc(C3N=C(N)Nc4nc5ccccc5n43)c2C)c(C)c1 (configuration not stated) | 6.62 µM |
| Cc1cc(N2C3CCC2CC(O)(c2ccc(F)cc2)C3)nc(-c2ccccc2)n1 (configuration not stated) | 7.11 µM |
| O=C(Nc1nnc(-c2ccc3c(c2)OCCO3)o1)c1ccc(Cc2ccccc2)cc1 | 3.26 µM |
| CCc1ccc2[nH]c(=O)c(C(c3nnnn3CCOC)N3CCN(c4ccc(F)cc4)CC3)cc2c1 (configuration not stated) | 35.7 µM |
| O=C(CN(Cc1ccc2c(c1)OCO2)C(=O)CSc1nc2ccccc2o1)NC1CCCCC1 | 6.11 µM |
| OC(COc1ccc2ccccc2c1Br)Cn1ccnc1 (configuration not stated) | 7.54 µM |
| CCCCOc1ccc(S(=O)(=O)n2c(C)nc3ccccc32)cc1 | 11.4 µM |
| O=C(NC1CCCCCCC1)c1ccccc1O | 9.01 µM |
| CC(C)c1ccc(Nc2nc(NCc3ccco3)nc(N3CCOCC3)n2)cc1 | 17.5 µM |
| N#Cc1nc(Cc2ccccc2)oc1NCCc1ccccc1 | 8.5 µM |
| COCc1cc(C)nc2sc3c(=O)oc(C)nc3c12 | 96.2 µM |
| O=C1CC(c2ccco2)CC2=C1C1c3ccccc3C(=O)N1c1ccccc1N2 (configuration not stated) | 22.7 µM |
| C=C(C)COc1ccc(-c2[nH]ncc2Oc2ccccc2OCC)c(O)c1 | 6.14 µM |
| CCn1c(N2CCN(C(=O)C34CC5CC(CC(C5)C3)C4)CC2)nc2ccccc21 | 17.2 µM |
| CC1=C(C(=O)OC2CCCCCC2)C(c2ccc(C)o2)C2=C(CCCC2=O)N1 (configuration not stated) | 6.35 µM |
| COc1ccc(CN(C(=O)CN2C(=O)C(C)Oc3ccccc32)C2CCCC2)c(OC)c1 (configuration not stated) | 28.1 µM |
| Cc1ccc(Cl)cc1N1CCN(C(=O)CCS(=O)(=O)c2cccc3nonc23)CC1 | 44 µM |
| O=c1cc(O)c2c(=O)n3c4c(cccc4c2o1)CCC3 | 2.82 µM |

| SMILES | IC50 |
| --- | --- |
| COc1ccc2[nH]c3c(=O)n(CCCCC(=O)NCCN4CCCC4)c(=S)[nH]c3c2c1 | 17.4 µM |
| Clc1ccc(OCc2nc(-c3ccccn3)n[nH]2)cc1 | 15.4 µM |
| COc1ccc(NS(=O)(=O)c2ccc3oc(Nc4ccc5c(c4)OCCO5)nc3c2)cc1 | 7.68 µM |
| CCCn1nnc(NC(=O)COc2ccc(C3CCCCC3)cc2)n1 | 9.4 µM |
| Cc1nc2c(C(=O)NCc3ccc4c(c3)OCO4)c[nH]n2c(=O)c1Cc1ccccc1F | 2.6 µM |
| Cc1ccc2oc(C(=O)NCc3ccc4c(c3)OCO4)c(C)c2c1 | 11.1 µM |
| Cc1cccc(Cn2c(=O)n(Cc3ccco3)c(=O)c3ccccc32)c1 | 6.71 µM |
| COC(=O)c1ccccc1NC(=O)N1c2ccccc2CC1C (configuration not stated) | 14.1 µM |
| O=C(NCCc1ccccc1)c1nc2c(nnn2Cc2ccccc2Cl)c(=O)[nH]1 | 4.65 µM |
| O=C(CN(C(=O)CNC(=O)c1ccco1)c1ccc(Cl)c(Cl)c1)NC1CCCCC1 | 28.1 µM |
| CCOC(=O)c1cnn(-c2nc3sc4c(c3c(=O)[nH]2)CCCC4)c1N | 0.28 µM |
| CC(C)COc1ccc(-c2nnc(-c3ccco3)o2)cc1 | 40.6 µM |
| Cc1ccc(-n2c(C)cc(C(=O)COC(=O)c3c(C)noc3C)c2C)cc1 | 5.61 µM |
| CCn1c2ccccc2c2cc(C3C(C#N)=C(N)Oc4n[nH]c(COC)c43)ccc21 (configuration not stated) | 22.7 µM |
| CN(C)C1(c2nnnn2CCOC(=O)Nc2ccc(Cl)cc2)CCCCC1 | 8.24 µM |
| CC1CCN(c2oc(-c3ccccc3F)nc2C#N)CC1 | 19.2 µM |
| O=C(CC(=O)c1cc(Cl)ccc1O)c1ccccc1 | 8.34 µM |
| CCCc1ccc(Oc2cn[nH]c2-c2ccc(O)c(C)c2O)cc1 | 1.84 µM |
| O=C(COc1ccccc1)Nc1nnc(-c2ccc(Cl)s2)o1 | 1.86 µM |
| O=C(Nc1ccn(Cc2ccc(Cl)cc2)n1)c1ccc2c(c1)OCO2 | 7.31 µM |
| Cn1c(NC(=O)c2ccccc2NC(=O)C(C)(C)C)nc2ccccc21 | 9.13 µM |
| CCCc1cc(C(=O)N2CCN(c3ccccc3C)CC2)cs1 | 8.52 µM |
| COc1ccc(S(=O)(=O)N(Cc2cccs2)C2CCCC2)cc1 | 8.13 µM |

| SMILES | IC50 |
| --- | --- |
| O=C1CCCc2nc3nc4ccccc4n3cc21 | 17 µM |
| Cc1sc(NC(=O)c2ccco2)c(CN2CCN(c3ccccn3)CC2)c1C | 9.55 µM |
| COC(=O)c1ccccc1NC(=O)c1ccc2c(c1)OCCO2 | 21.9 µM |
| COC(=O)c1cn(NC(=O)c2cnccn2)c(=O)c2ccccc12 | 2.44 µM |
| COc1ccc(OC)c(Nc2nc(-c3cccs3)cs2)c1 | 28.2 µM |
| CCCc1ccc(Oc2cn[nH]c2-c2ccc(O)cc2O)cc1 | 0.24 µM |
| c1ccc(-n2nnnc2Oc2cccc3cccnc23)cc1 | 7.65 µM |
| c1ccc(-c2csc(N3CCN(c4ccccn4)CC3)n2)cc1 | 8.99 µM |
| O=C1c2ccccc2C(Nc2cccc(C(F)(F)F)c2)N1Cc1ccco1 (configuration not stated) | 7.32 µM |
| CCSc1nnc(NC(=O)c2nc(-c3ccccc3)n(-c3ccccc3)n2)s1 | 2.23 µM |
| CC1CN(S(=O)(=O)c2ccc(C(=O)Nc3nnc(-c4ccc5c(c4)CCCC5)o3)cc2)CC(C)O1 (configuration not stated) | 0.77 µM |
| Cc1ccc2c3c1C1(C(=O)N3C(C)(C)CC2C)C(C#N)=C(N)Oc2cc(O)ccc21 (configuration not stated) | 2.96 µM |
| O=c1n(Cc2ccccc2)c2cc(Cl)cnc2n1Cc1ccccc1 | 10.2 µM |
| CCCCN(CCCC)C(=O)CSc1nnc(-c2cc(OC)c(OC)c(OC)c2)o1 | 27.7 µM |
| Cc1ccc(S(=O)(=O)NCCSc2nnnn2-c2cc(C)ccc2C)cc1 | 13.4 µM |
| Cc1ccc(Cl)cc1NC(=O)CC(O)(C(F)(F)F)C(F)(F)F | 3.77 µM |
| CC(C)Cn1c(N)c(C(=O)NCc2cccs2)c2nc3ccccc3nc21 | 12.9 µM |
| O=C(Nc1nc2ccccc2s1)C1CCCN1S(=O)(=O)c1ccc(Cl)cc1 (configuration not stated) | 8.91 µM |
| O=C(Nc1nnc(-c2ccc(F)cc2)o1)c1ccco1 | 16.3 µM |
| CCN(CC)c1ccc(C(=O)n2cnc3ccccc32)cc1 | 15 µM |
